The target of assay [1] is Pantothenate synthetase (Mycobacterium tuberculosis (strain ATCC 25618 / H37Rv)) (UniProt P9WIL5). The assay can be described thus: Coupled enzyme confirmation of inhibitors against recombinant Mtb PanC (AID 375; call rule not given here;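 further: 0% = full reaction with vehicle and 100% = no enzyme background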). The note with it: coupled enzyme assay; at 10 µM, stronger effect = higher value.
Assay [2] can be described thus: reduced viability of SK-BR-3 breast cancer cells – cell-based, 24 h, human, pilot screen (AID 572;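 active means viability at or below 10% of carrier control in both of two separate runs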;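 further: compound exposure lasted between 18 and 24 h rather than exactly 24 h; 100% = carrier-treated control wells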). The note with it: SK-BR-3 viability, CellTiter-Glo luminescence, at 10 µM, stronger effect = lower value. (ATP-based viability assays read luminescence as a measure of living cells.)
Assay [3] is described as follows: HUVEC growth inhibition – cell-based, human, primary screen (AID 575;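 active means viability at or below 30% in both replicate assays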;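 further: 100% = median of untreated cell wells with 0.1% DMSO on each plate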). The note with it: HUVEC proliferation, CellTiter-Glo luminescence, 72 h; at 10 µM; stronger effect = lower value. In short, it runs like this:
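Assay system: Primary human umbilical vein endothelial cells | Quantity: 1250 cells per well | Medium: Supplemented EBM, 2% fetal bovine serum | Detection: CellTiter-Glo luminescence measuring cellular ATP | Read-out: % viability vs DMSO wells | Plate: Collagen-coated 384-well format | Times: 72 h exposure, 37 °C, 5% CO2, 30 min RT equilibration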

Assay [4] is described as follows: H69AR cell proliferation blockers – human, duplicate replicates, primary screen (AID 580;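 active means viability at or under a set limit in both replicates, limit being median viability minus 3 SD, cut at about 48% in these data, passing the limit was not always enough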;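 further: 100% = mean luminescence of untreated wells and 0% = no signal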). The note with it: H69AR lung tumor cells viability, ATP luminescence, 72 h; at 10 µM; stronger effect = lower value.
Assay [5] in a line: MRP1 drug-resistance reversers in H69AR cells – cell-based, doxorubicin co-treatment, pilot screen (AID 601;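 active means viability loss from added drug above about 55%, and viability with drug at most 40%, in both replicates, limit read from the data, passing the limit was not always enough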). The note with it: CellTiter-Glo, 72 h, at 10 µM; for differential viability (reversal): stronger effect = higher value.
Assay [6] can be described thus: yeast transport mutant growth inhibition pilot in 384-well plates, post-Golgi transport modulator project (AID 636; in the data active means inhibition above about 31%). The note with it: absorbance 615 nm, about 18 h, stronger effect = higher value.
Assay [7] can be described thus: growth suppression of yeast trafficking mutant, preliminary HTS, modulators of trafficking downstream of Golgi apparatus project, 1536-format plate, OD 615 nm (AID 637). Conditions: yeast transport mutant growth, absorbance 615 nm, 18 h; stronger effect = higher value.
Setting [8] is: H69AR cells + 2 uM doxorubicin, measured here: viability with 2 uM doxorubicin, stronger effect = lower value.
Where [9] appears, read: H69AR cells, compound alone cytotoxicity.

Active and inactive are the calls of the source. Unless noted, no stated cut-off is given here; in the data, active means inhibition above about 30%; inactive means the rest.

Pantothenate synthetase (Mycobacterium tuberculosis (strain ATCC 25618 / H37Rv)), sequence (P9WIL5 whole entry, looked up): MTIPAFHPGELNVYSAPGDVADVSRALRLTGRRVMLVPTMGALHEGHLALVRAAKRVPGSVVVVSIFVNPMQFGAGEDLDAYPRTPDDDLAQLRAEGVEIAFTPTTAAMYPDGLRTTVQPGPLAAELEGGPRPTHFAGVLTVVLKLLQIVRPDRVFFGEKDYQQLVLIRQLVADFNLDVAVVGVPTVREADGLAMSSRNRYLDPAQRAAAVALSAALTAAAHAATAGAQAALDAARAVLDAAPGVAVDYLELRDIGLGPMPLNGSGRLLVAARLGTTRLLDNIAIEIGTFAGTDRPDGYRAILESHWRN

As usually defined, the inhibition is the drop in the measured response relative to a control, in per cent. A word on the viability: it is a read-out of living cells in per cent, often relative to untreated cells. For `CCCC(C)(COC(N)=O)COC(=O)NC(C)C` (centres undefined), the figures for the inhibition in assay [1], in assay [6] and in assay [7] were 0% (inactive), -1.69% (inactive) and 4.17% (inactive), respectively. The viability in assay [2] is 88% (inactive); in assay [3], 86.4% (inactive); in assay [4], 100% (inactive); in assay [5] (setting [8]), 103%; in assay [5] (setting [9]) it was 100%. Further, the differential viability (reversal) in assay [5] (H69AR cells + 2 uM doxorubicin) is -3.16% (inactive).
As to `O=C(O)CCCc1ccc(N(CCCl)CCCl)cc1`, the inhibition in assay [1] was 0% (inactive); in assay [6] it was -1.17% (inactive); in assay [7], 0.67% (inactive). For the same compound, the viability in assay [2] was 78% (inactive); in assay [3], 68.1% (inactive); in assay [4] it was 81.8% (inactive); in assay [5] (setting [8]), 99.1%; in assay [5] (setting [9]), 81.8%. For the same compound, the differential viability (reversal) in assay [5] (H69AR cells + 2 uM doxorubicin) is -17.3% (inactive).
In the case of `CC(C)(C)P(=O)(c1ccncc1)N1CCCC1` (centres undefined), the inhibition in assay [1] is 4% (inactive); in assay [6] it was -7.3% (inactive); in assay [7], -2.18% (inactive). For the same compound, the viability in assay [2] was 111% (inactive); in assay [3], 105% (inactive); in assay [4], 92.8% (inactive); in assay [5] (setting [8]), 98.6%; in assay [5] (setting [9]) it was 92.8%. The differential viability (reversal) in assay [5] (H69AR cells + 2 uM doxorubicin) was -5.79% (inactive).
`[N-]=[N+]=CC(=O)OC[C@H](N)C(=O)O`: the inhibition in assay [1] is 0% (inactive); in assay [6], 1.56% (inactive); in assay [7], 1.83% (inactive). The viability is 99% (inactive) in assay [2]; 96.5% (inactive) in assay [3]; 88.5% (inactive) in assay [4]; 106% in assay [5] (setting [8]); 88.5% in assay [5] (setting [9]). The differential viability (reversal) in assay [5] (H69AR cells + 2 uM doxorubicin) was -17.2% (inactive).
On to `CN1[C@@H]2CC[C@H]1CC(OC(=O)C1C=Nc3ccccc31)C2` (some centres undefined), for which the inhibition in assay [1] is 4% (inactive); in assay [6] it was 3.25% (inactive); in assay [7], 0.5% (inactive). Besides, the viability in assay [2] was 86% (inactive); in assay [3], 82.4% (inactive); in assay [4], 83.3% (inactive); in assay [5] (setting [8]), 97.7%; in assay [5] (setting [9]) it was 83.3%. Further, the differential viability (reversal) in assay [5] (H69AR cells + 2 uM doxorubicin) is -14.3% (inactive).
Take `CNCC(O)c1ccc(O)cc1` (centres undefined): the inhibition in assay [1] was 0% (inactive); in assay [6] it was -1.82% (inactive); in assay [7], 8.83% (inactive). For the same compound, the viability in assay [2] was 120% (inactive); in assay [3] it was 95.6% (inactive); in assay [4], 102% (inactive); in assay [5] (setting [8]) it was 85.9%; in assay [5] (setting [9]) it was 102%. Moreover, the differential viability (reversal) in assay [5] (H69AR cells + 2 uM doxorubicin) is 15.7% (inactive).
